High-throughput results from PubChem.
CCR6 antag: CCR6 (human) receptor antagonism; P51684; CHO-K1 CCR6 PathHunter beta-arrestin, luminescence, CCL20-stimulated; inhibition, % at 20 µM; 340,000 tested, 0.49% active;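 active = compounds whose inhibition of the agonist-driven luminescence signal at 20 µM reaches about 50%, limit read from the data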;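 note: cells stimulated with CCL20 at 14 nM final; plate controls were DMSO with CCL20 for no effect and DMSO without agonist for full effect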
APJ antagonist: antagonists of human APJ apelin receptor | AID 2521 | 330,000 tested, 0.32% active | inhibition, % at 20 µM | CHO-K1 APJ beta-arrestin complementation, luminescence | P35414;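 active = inhibition above about 40% at 20 µM, limit read from the data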;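 note: cells challenged with 10 nM apelin-13 agonist together with compound; plate controls were apelin-13 plus DMSO wells for no effect and DMSO wells lacking apelin-13 for full effect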
APJ ag: activates the human apelin receptor APJ | CHO-K1 APJ PathHunter beta-arrestin, luminescence; 0% DMSO wells, 100% apelin | P35414 | activation, % at 20 µM | 330,000 tested, 0.11% active;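 active = activation more than six SD over the plate average, tested at 20 µM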;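 note: 0% = DMSO alone and 100% = apelin-13 at 10 nM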
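Assay system: CHO-K1 cells stably expressing ProLink-tagged human APJ and arrestin–beta-gal acceptor. Compound dosing: 20 µM single point, 1% DMSO. Times: 16-18 h seeding, 90 min dark compound exposure, 60 min detection. Detection: beta-gal luminescence. Evaluation: APJ–arrestin association signal. Controls: negative DMSO alone, positive Apelin-13 at 10 nM.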
B2AR ag: agonists of human beta-2 adrenergic receptor inducing internalization. Am2.2-beta2AR cells, FAP receptor internalization, flow cytometry. 340,000 tested, 0.43% active. P07550. response, % (test concentration not listed);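 active = response above a set limit, near 3 SD of response in nonfluorescent compounds, cut at about 42% in these data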
CXCR6 block: blocks human CXCR6 beta-arrestin recruitment | inhibition, % at 20 µM | 360,000 tested, 0.36% active | CHO-K1 PathHunter CXCR6 beta-arrestin, luminescence; in the data active = inhibition above about 34%, passing the limit was not always enough;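 note: antagonist mode with CXCL16 agonist at 10 nM final; 0% = 10 nM CXCL16 with DMSO and 100% = unstimulated wells without agonist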
Target sequence (O00574 whole entry, looked up): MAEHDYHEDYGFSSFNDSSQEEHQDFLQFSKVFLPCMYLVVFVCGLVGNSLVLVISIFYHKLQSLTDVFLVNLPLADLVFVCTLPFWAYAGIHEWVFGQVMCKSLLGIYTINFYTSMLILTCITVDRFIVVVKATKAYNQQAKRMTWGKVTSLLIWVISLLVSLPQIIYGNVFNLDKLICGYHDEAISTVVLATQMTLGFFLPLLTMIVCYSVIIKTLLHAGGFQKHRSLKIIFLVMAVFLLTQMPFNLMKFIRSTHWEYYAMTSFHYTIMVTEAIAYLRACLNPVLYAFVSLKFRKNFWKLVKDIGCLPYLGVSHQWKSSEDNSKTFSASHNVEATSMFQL
EBI2 antag: antagonists of human EBI2 receptor. EBI2 beta-arrestin recruitment, luminescence, 7a,25-OHC stimulated. inhibition, % at 5 µM. 360,000 tested, 0.81% active. AID 651636; in the data active = inhibition above about 38%;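 note: enzyme fragment complementation signal reports receptor beta-arrestin coupling in cells; 0% = agonist plus DMSO wells and 100% = wells without agonist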
APJ antag confirm: confirmation of human APJ apelin receptor antagonists; shares compounds with APJ antagonist; APJ beta-arrestin recruitment, luminescence, antagonist mode; inhibition, % at 20 µM; 950 tested, 66% active; in the data active = inhibition above about 50%
An asterisk follows results filed as active; . = no result shown. Hits are enriched below; roughly 1.8% of the tested compounds scored in any of these assays.

SMILES	CCR6 antag	APJ antagonist	APJ ag	B2AR ag	CXCR6 block	EBI2 antag	APJ antag confirm
Cc1ccc(OCCCC(=O)NC(C)c2ccccc2)cc1 (configuration not stated)	-8	12	-1	-2	-4	15	.
Cc1c(C(=O)Nc2ccc3c4c(cccc24)CC3)cccc1[N+](=O)[O-]	9	-5	-3	-8	2	-7	.
Cc1cccc(C(=O)N2CCN(c3ccc([N+](=O)[O-])c(NCc4ccco4)c3)CC2)c1	15	10	2	-4	10	18	.
C/C(=N\O)C(=O)C(CN1CCCCC1)CN1CCCCC1	51*	42*	-1	6	24	-5	23
COc1cccc(NC(=O)c2nc(S(C)(=O)=O)ncc2Cl)c1	44	36	-4	16	37	2	.
COc1ccc(NC2(c3ccc(Cl)cc3)C(=O)c3ccccc3C2=O)cc1	74*	62*	-9	15	33	-3	73*
COc1cccc(/C=N/Nc2nc(-c3cccnc3)nc3ccccc23)c1	6	1	1	9	5	-27	.
CC(C)(C)c1cc(Br)c(O)c(N=Nc2ccc(S(=O)(=O)N3CCOCC3)cc2)c1	52*	44*	-3	-14	29	16	46
O=C(CNc1cccc(Cl)c1)c1ccc(Br)cc1	62*	69*	-12	9	37	-2	90*
CCS(=O)(=O)N1CCC(C(=O)NCc2ccc3c(c2)OCO3)CC1	0	-9	-1	3	-2	-5	.
CCn1nccc1NC(=O)c1csc([C@@H]2C[C@H](O)[C@@H](CO)O2)n1	.	.	.	.	6	-1	.
O=C1NC[C@@H](CCCCN2CCN(CCc3ccccc3)C(=O)C2=O)N(Cc2ccccc2)C1=O	.	.	.	.	7	-1	.
O=C(c1ccccc1)c1ccc(N2CCOCC2)cc1	0	.	.	3	-9	-13	.
C[C@H](CO)N1C[C@H](C)[C@@H](CN(C)S(=O)(=O)c2cccs2)Oc2ccc(NC(=O)Cn3cnnn3)cc2C1=O	-2	-1	-4	-2	0	-7	.
COc1ccc(-c2nn(-c3ccccc3)cc2C(=O)O)cc1	9	5	-1	-8	-7	4	.
Cc1cc(C)c(C)c(/C=C(/C#N)C(N)=S)c1C	29	42*	-8	-8	13	6	36
O=C1N[C@H]2CC=C[C@H]2Nc2ccccc21	11	.	.	-3	7	-6	.
COc1cc(/C=C2/C(=O)N(c3ccc(C(=O)O)cc3)N=C2C)cc(OC)c1O	69*	59*	-8	-7	40*	1	95*
O=C(CNc1ccc(Br)cc1)c1ccccc1	81*	94*	-14	5	45*	31	104*
COc1cccc(NC(=O)COC(=O)c2ccccc2SCC(=O)N2CCCC2)c1	4	-7	7	5	-6	-3	.
O=C1C(=Cc2ccncc2)CCCc2ccccc21	.	.	.	.	0	-5	.
O=C(N/N=C/c1ccccc1[N+](=O)[O-])c1ccc2c(c1)OCCO2	8	-24	-2	-15	2	7	.
CN(Cc1ccc(Cl)cc1)C(=O)COC(=O)c1ccc(-c2ccc(O)cc2)cc1	0	16	-4	0	-4	4	.
Cn1c(NCC(O)CO)nc2c1c(=O)n(Cc1ccc(Cl)c(Cl)c1)c(=O)n2C (configuration not stated)	-3	3	1	-2	2	3	.
Cn1c(C(=O)N2CCCC(C(=O)NCc3cccs3)C2)cc2sccc21 (configuration not stated)	11	11	-3	-14	6	19	.
SMILES	CCR6 antag	APJ antagonist	APJ ag	B2AR ag	CXCR6 block	EBI2 antag	APJ antag confirm
CCCCC[C@@H](C)N1C[C@@H](COCc2ccccc2)Oc2cc(N3CCC[C@@H]3COC)ccc2S1(=O)=O	.	.	.	.	12	25	.
Clc1ccc(NCc2nnc3n2CCCCC3)cc1	5	58*	0	-2	-6	26	38
CC1(C)Cc2c(c(N3CCOCC3)nc3sc4c(NN)ncnc4c23)CS1	56*	60*	-16	9	14	16	89*
O=C(/C=C/c1ccccc1[N+](=O)[O-])OCC(=O)N1CCN(c2ccccc2)CC1	.	.	.	.	0	-4	.
O=C(CNc1ccc(F)cc1)c1ccccc1	80*	76*	-15	8	53*	27	111*
COc1cc(/C=C2/C(=O)NN(c3ccc(Cl)cc3)C2=O)cc(OC)c1O	42	41*	-8	1	34	8	46
COC(=O)c1ccc2c(c1)C(C)(C)C(/C=C/c1ccc(O)cc1)=[N+]2C	91*	70*	-2	49*	74*	0	129*
O=C1C=C(c2ccc(-c3ccccc3)c(F)c2)C[C@@H](c2ccc(Cl)cc2)C1	12	0	-2	11	-9	38	.
CC(C(=O)OCC(=O)c1cccc([N+](=O)[O-])c1)N1C(=O)C2C3C=CC(C3)C2C1=O (configuration not stated)	51*	48*	-12	-4	17	5	62*
CCC[C@@H](CN1CCC[C@H]1CN1C(N)=NC[C@H]1CC(C)C)N1C[C@@H](Cc2ccccc2)N(CCc2ccc(Cl)c(Cl)c2)C1=N	17	42*	5	1	6	-5	57*
C[C@@H](NC(=O)[C@@H]1CCCN1C(=O)OC(C)(C)C)c1ccccc1	.	.	.	.	-7	-17	.
COC(=O)c1ccc(N/N=C/c2cc([N+](=O)[O-])cc(OC)c2O)cc1	57*	59*	-8	2	42*	13	85*
C#CCOCCOCCOCCNc1nc(N2CCN(C(=O)[C@H](CCCN=C(N)N)n3cc(C(N)[C@@H](C)CC)nn3)CC2)nc(N2CCN(C(=O)[C@H](CCC(=O)O)n3cc([C@@H](N)CO)nn3)CC2)n1 (some centres not stated)	0	-6	-1	4	2	-4	.
C=C(C)CNC(=S)N/N=C(\C)c1ccc(Cl)s1	19	19	-6	-12	18	18	.
O=C(CNC1CCCCCC1)c1cccs1	33	67*	-11	-5	1	-2	48
COC(=O)CC1(C(=O)OC)Nc2cc(Cl)c(Cl)cc2S(=O)(=O)N1O (configuration not stated)	.	.	.	.	-2	-9	.
CCOc1ccc(N2C(=O)CC(Cc3ccc(Br)cc3)C2=O)cc1 (configuration not stated)	-2	65*	-3	6	2	8	36
